Results on three compounds are retold here after ChEMBL document CHEMBL3271968, “Novel bis(benzamidino) compounds with an aromatic central link. Inhibitors of thrombin, pancreatic kallikrein, trypsin, and complement” (J Med Chem, 1976).

As a reminder, the Ki is a measure of affinity in units of concentration, obtained from inhibition or displacement. Higher therefore signals weaker binding. One may read the inhibition as the share of the control response that was lost under treatment. The low end stands for a weak effect, the high end for a strong effect. What is called IC50 is the concentration that gives 50% inhibition.

Test [1] has as its system Plasma. The test can be described thus: Anticoagulant activity in human plasma assessed as partial thromboplastin time at 10 uM (reference value: 59 +/- 2.6 secs). The class given is functional.
Test [2] can be described thus: Inhibition of bovine trypsin using BANA as substrate after 15 to 30 mins. More on the design: species or system Bos taurus.
In test [3] the target is T1, Prothrombin (Bos taurus, UniProt P00735). The test can be described thus: Inhibition of amidase activity of bovine thrombin using BPVANA as substrate after 15 to 40 mins.
The species entered for test [4] is Cavia porcellus. The test can be described thus: Inhibition of guinea pig complement-mediated immune lysis of sheep red blood cells at 10 uM after 12 mins. An outline of the steps: (§1)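 Inhibitor in Tris/Mg/Ca/NaCl/gelatin buffer was preincubated 15 min at 37° with guinea pig complement (1:100 of 200 CH50/ml). Sheep erythrocytes (10^9/ml) presensitized with rabbit hemolysin (1:800) were added, and tubes incubated 12 min at 37°. Cold citrate-saline stopped lysis. Hemoglobin at 524 nm was converted to % inhibition via a complement standard curve, corrected for inhibitor lysis, in duplicate.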

For test [5], the target named is T2, Glandular kallikrein (Sus scrofa, UniProt P00752).
T2 sequence (P00752 whole entry): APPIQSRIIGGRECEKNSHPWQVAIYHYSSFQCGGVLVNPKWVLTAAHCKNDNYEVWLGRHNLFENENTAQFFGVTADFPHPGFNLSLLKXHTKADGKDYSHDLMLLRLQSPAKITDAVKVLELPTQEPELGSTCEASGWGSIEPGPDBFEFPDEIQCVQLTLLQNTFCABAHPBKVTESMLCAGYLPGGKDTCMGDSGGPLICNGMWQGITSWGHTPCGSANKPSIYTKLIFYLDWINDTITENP
The test can be described thus: Inhibition of porcine pancreatic kallikrein using BPPANA as substrate after 15 to 180 mins. The procedure, abridged: (§2)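 Porcine pancreatic kallikrein (635 Frey units/mg) amidase assay, pH 8.1, 37°, 15-180 min. […] Ki came from Dixon plots at two substrate concentrations. Means ± SD, n = 3.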

Test [6] relates to Plasma. The test can be described thus: Anticoagulant activity in human plasma assessed as partial thromboplastin time at 5 uM (reference value: 59 +/- 2.6 secs). Format: functional.
Test [7] is filed under the species Cavia porcellus. The test can be described thus: Inhibition of guinea pig complement-mediated immune lysis of sheep red blood cells at 30 uM after 12 mins. The procedure, abridged: as §1
The target in test [8] is Prothrombin (Bos taurus) (UniProt P00735). The test can be described thus: Inhibition of bovine thrombin-mediated blood clotting formation in presence of human fibrinogen.
The species named for test [9] is Cavia porcellus. The test can be described thus: Inhibition of guinea pig complement-mediated immune lysis of sheep red blood cells at 0.1 mM after 12 mins. The procedure, abridged:
as §1

The target in test [10] is T2, Glandular kallikrein. The test can be described thus: Inhibition of porcine pancreatic kallikrein using BANA as substrate after 15 to 180 mins. The procedure, abridged: as §2
Test [11] deals with T1, Prothrombin. The test can be described thus: Inhibition of amidase activity of bovine thrombin using BANA as substrate after 15 to 40 mins.
Test [12] concerns Rattus norvegicus. The test can be described thus: Anticoagulant activity in Wistar rat plasma assessed as activation of partial thromboplastin time at 1.9 mg/kg, iv. The class given is functional, organism-based. More on the design: dose 1.9 mg/kg. An outline of the steps: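 Female Wistar rats (about 300 g), anesthetized with sodium pentobarbital 25 mg/kg sc, received inhibitor at 1.9 mg/kg iv. Post-injection plasma was separated by centrifugation. 0.1 ml was mixed with Celite suspension, saline and partial thromboplastin, agitated 3 min at 37°, recalcified with 0.02 M CaCl2, and activated PTT clotting time recorded.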

For test [13], the system named is Plasma. The test can be described thus: Anticoagulant activity in human plasma assessed as partial thromboplastin time at 0.1 mM (reference value: 59 +/- 2.6 secs). Format: functional.

The source made the active and inactive calls. The rule behind the calls is not given here.

As for `Cl.N=C(N)c1ccc(OCc2ccc(COc3ccc(C(=N)N)cc3I)cc2)c(I)c1`, the APTT is 92 s in [1] and 80 s in test [6]. The results for the Ki in test [2], in test [3] and in test [5] were 2300 nM, 110 nM and 610 nM, respectively. Also, the inhibition in [4] worked out at 0%; in [7], 29.8%. Further, the IC50 in test [8] was found to be 1000 nM.

With `Cl.N=C(N)c1ccc(OCc2ccc(COc3ccc(C(=N)N)cc3)cc2)cc1`, the APTT in [1] was determined as 176 s; in test [6], 147 s; in test [13], 725 s. Besides, the inhibition in [9] was determined as 25.9%; in test [4], 0%; in [7], 0%. The Ki in test [10] is 11400 nM; in [11], 3400 nM; in test [2] it was 1300 nM. Besides, in [12], the result was inactive. In test [8], the IC50 came to 17000 nM.

Regarding `Cl.N=C(N)c1ccc(OCc2cccc(COc3ccc(C(=N)N)cc3I)c2)c(I)c1`, the APTT in test [1] worked out at 70 s; in test [6] it was 64 s; in test [13] it was 369 s. The inhibition in test [9] is over 50%; in test [4] it was 0%; in test [7], 32.6%. Further, the Ki in test [11] came out at 1200 nM; in test [2], 670 nM; in test [5], 31 nM.
